# Compound activity: PubChem BioAssay, several laboratories
# HCT116 PTEN-null: suppresses growth of cells with PTEN deletion | viability, % at 10 µM | actives 1.2% (n = 140,000) | HCT116 PTEN-null viability, CellTiter-Glo, 60 h; stronger effect = lower value;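 active means viability at or below a set limit, 4 SD under the median of all tested compounds, cut at about 3.7% in these data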;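 further: PTEN knockout HCT116 line with beta catenin targeted HCT116 as companion control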
# Dynein cargo inh: dynein cargo transport inhibition. actives 0.47% (n = 220,000). z-score, hits read low. 3617.4 mouse cells, GR-EGFP nuclear translocation imaging; test concentration mostly 20 µM; stimulated with dexamethasone, 1 µM; stronger effect = lower value;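 active means plate z-score of nuclear minus cytoplasmic receptor signal below a set negative limit, without overly bright fluorescence or cell loss, cut at about -3.5 in these data, passing the limit was not always enough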;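 further: z-score of nuclear minus cytoplasmic ring GR-EGFP intensity difference per well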
#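 Buffer or medium: tetracycline-free induction medium containing charcoal-stripped FBS / Reagent: dexamethasone agonist, 1.0 µM final, for 30 min / Technique: automated 10x imaging of fixed Hoechst-stained cells / Times: induction 48 h, compound 1 h, agonist 30 min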
# Lmaj promast: reduces viability of Leishmania major promastigotes | resazurin fluorescence viability | inhibition, % at 10 µM | actives 9% (n = 200,000) | AID 1063; in the data active means inhibition above about 50%;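 further: promastigotes grown with compound for 44 hours at 28 °C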
# bCat KO growth: beta-catenin-lacking colon tumor cell growth suppression; HCT116 beta-catenin knockout viability, CellTiter-Glo, 60 h; stronger effect = lower value; viability, % at 10 µM; actives 1.5% (n = 140,000); AID 818;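 active means viability at or under a set limit, the compound median less 4 SD, cut at about 6% in these data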;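 further: 0% = Hyamine 1622 control at 20 µM and 100% = untreated cell control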
# Autophagy HCS: alters autophagy in cells | MEF GFP-LC3 puncta imaging; test concentration mostly 10 µM | calls only at 10 µM (by protocol) | actives 0.98% (n = 190,000) | AID 463193;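 active means percentage of spot-positive cells more than 3 SD above its plate mean, without a fluorescence outlier flag or 80% toxicity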;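 further: spot-positive cell cutoff set from DMSO-treated cells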
# The depositor's hits bear a star; i = inactive; . = no result given; + = active, no number. In the library only some 9.2% were active in any assay of this set; here they are far more common.
SMILES,HCT116 PTEN-null,Dynein cargo inh,Lmaj promast,bCat KO growth,Autophagy HCS
C=CCc1ccccc1OCC(O)CNC(=O)c1ccccc1C(=O)O (centres undefined),.,0.19,.,.,.
CC(C)(C)C(=O)/C(C#N)=C/c1cccs1,.,0.272,.,.,.
O=C(Nc1ccc(Cl)c([N+](=O)[O-])c1)C(Sc1ccccc1)c1ccccc1 (centres undefined),3.2*,-0.7,35.1,3.6*,i
O=C(c1cccc(F)c1)N1CCCC(C(=O)N2CCN(c3ccccc3)CC2)C1 (centres undefined),.,0.616,.,.,.
COc1ccc(C(=O)N2CCOC23CCN(c2ncccn2)CC3)cc1,.,-0.596,-2.7,.,i
CC12CC3CC(C)(C1)CC(Nc1nc(N4CCOCC4)nc4ccccc14)(C3)C2,.,-0.224,.,.,.
O=C1c2ccc3c4c(ccc(c24)C(=O)N1CCCCO)C(=O)N(CCCCO)C3=O,.,0.107,100.3*,.,i
CC1(C)CC(=O)C2=C(C1)OC(c1ccc(O)cc1)C(C#N)=C2N (centres undefined),96.8,-1.06,-2.9,81.4,i
CC(C)(C)c1ccc(CN(Cc2ccccc2)C(c2ccccn2)c2nnnn2C(C)(C)C)cc1 (centres undefined),27.6,0.754,76.8*,38.2,i
O=C(Nc1cccc(-c2cnc3ccccc3n2)c1)c1cccc(NC(=O)c2ccco2)c1,70.9,-1.09,69.0*,75.2,i
Cc1ccc(Nc2ncc(C(=O)NCCCN3CCN(C)CC3)c3ccccc23)cc1Cl,.,0.122,84.1*,.,i
COc1ccc(S(=O)(=O)n2nc(C)cc2C)c(C)c1C,97.6,-0.0676,50.1*,74.3,i
O=S(=O)(NC1CCCCCC1)c1ccc(Br)s1,88.1,0.0166,7.3,96.3,i
Cc1ccc(C)c(CSc2nnc([C@@H]3CCCN3)o2)c1,.,-0.646,.,.,.
COC(=O)c1c(NC(=O)CN2CCC3(O)CCCCC3C2c2ccc(OC)cc2OC)sc(C)c1C (centres undefined),54.9,0.556,61.8*,57.5,i
O=C(N/N=C/c1ccccc1OC(=O)c1ccc2c(c1)OCO2)c1cccc(F)c1,3.4*,0.0635,-5.0,5.0*,i
CCC(C)(C)n1nnnc1CN(Cc1cc2cc(OC)ccc2[nH]c1=O)C1CCCC1,77.2,-0.829,98.5*,91.8,i
Cc1ccc(S(=O)(=O)NC(CC(=O)NCC2CCCO2)c2ccccc2)cc1 (centres undefined),.,-0.56,-3.7,.,i
CC(C)(C)n1nnnc1C(c1ccc(Cl)cc1)N(Cc1cccnc1)Cc1ccco1 (centres undefined),57.7,-1.62,100.0*,53.5,i
COc1ccc(C(=O)Cn2nc(CNc3ccc(Br)cc3)[n+]3c2CCCCC3)cc1,.,-0.294,48.7,.,i
O=C(O)CC(NC(=O)C(c1ccccc1)c1ccccc1)c1cccc([N+](=O)[O-])c1 (centres undefined),.,0.634,.,.,.
CC1CCN(Cc2c(O)ccc3c(=O)c(-c4nc5ccccc5s4)c(N)oc23)CC1,4.4,0.575,60.3*,23.4,+
CC1CCCCN1c1nc(-c2ccncc2)nc2ccccc12 (centres undefined),69.7,-0.416,80.9*,65.1,i
O=C(C1CCCN(CCCc2ccccc2)C1)N1CCCCCC1 (centres undefined),82.9,-0.176,71.0*,88.6,i
O=C(Nc1ccc(Cl)c([N+](=O)[O-])c1)c1cnccn1,103.4,0.411,82.7*,91.9,i
SMILES,HCT116 PTEN-null,Dynein cargo inh,Lmaj promast,bCat KO growth,Autophagy HCS
COc1ccc(OCC(O)Cn2c(=N)n(CCN3CCCCC3)c3ccccc32)cc1 (centres undefined),25.7,2.65,100.1*,25.6,i
Cc1ccn(S(=O)(=O)c2ccc(C(C)(C)C)cc2)n1,86.1,-0.917,71.2*,79.0,i
COc1cc2c(C#N)c(N3CCCCC3)nc(N)c2c(N)n1,75.8,1.98,25.0,64.2,i
C/C(Cc1ccccc1)=N\NC(=O)CNC(=O)Cc1ccccc1,.,-0.774,.,.,.
Cc1c(Nc2nc3ccccc3nc2NS(=O)(=O)c2ccccc2)c(=O)n(-c2ccccc2)n1C,94.7,-0.0751,-6.2,89.8,+
O=C1c2cccc3c([N+](=O)[O-])c(O)cc(c23)C(=O)N1Nc1ccccc1,.,1.31,-5.5,.,i
COc1ccc(Nc2ccc(S(=O)(=O)N3CCCCC3)cc2[N+](=O)[O-])cc1,67.4,0.416,2.8,73.0,i
